GPR7 antagonist – antagonists of human GPR7 (neuropeptides B/W receptor 1) | GPR7-expressing cells, fluorescence antagonist assay | inhibition, % at 4.4 µM | hit rate 1.1% among 290,000; in the data active = inhibition above about 16%, passing the limit was not always enough;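 note: cells stimulated with the agonist NPW; 0% = agonist with vehicle and 100% = vehicle without agonist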
CRFBP-R2 agonist – CRF-BP/CRF-R2 complex agonism; activation, % at 13.2 µM; HEK293 CRF-R2/CRF-BP, calcium dye fluorescence (FLIPR); percent of saturating CRF peptide response; hit rate 0.46% among 350,000; AID 588473;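 active = activation of at least 50%, plus an integration ratio under a set limit after plate pattern correction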;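 note: plate controls were neutral control wells without compound for no effect and CRF at EC100 for full effect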
zfTRPN1 agonist – agonists of zebrafish TRPN1 channel; hit rate 0.18% among 220,000; HEK293 zebrafish TRPN1-YFP, Fluo-8 calcium fluorescence; 100% = response to 87 µM carbachol; AID 1424; activation, % at 3 µM;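 active = activation above its plate's cutoff, the mean activation of test wells on that plate plus 3 SD, cut at about 19% in these data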;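 note: 0% = DMSO alone and 100% = 87 µM carbachol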
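Material – zebrafish TRPN1-YFP in HEK293 cells · Doses – 3 µM single point · Schedule – dye 1 h 37 °C plus 30 min RT · Signal – Fluo-8 calcium fluorescence, excitation 470-495 nm, emission 515-575 nm · Read-out – % activation versus carbachol response · Control set – carbachol high, DMSO low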
CRFR2-BP antag – antagonists of CRF-binding protein/CRF-R2 receptor complex; hit rate 0.59% among 350,000; inhibition, % at 11.8 µM; HEK293 CRF-R2/CRF-BP, CRF-induced calcium fluorescence;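 active = inhibition of the ligand-induced calcium signal above about 50% at the single tested concentration, limit read from the data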
TRPML3 agonist – human mucolipin-3 channel agonism. HEK293 TRPML3-YFP, Fluo-8 calcium fluorescence; 100% = the carbachol control signal. hit rate 0.29% among 220,000. AID 1448. activation, % at 3 µM;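 active = activation above its plate's cutoff, the mean activation of the plate's test wells plus 3 SD, cut at about 12% in these data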;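 note: 0% = DMSO only wells and 100% = carbachol wells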
Target sequence (Q8TDD5 whole entry, looked up): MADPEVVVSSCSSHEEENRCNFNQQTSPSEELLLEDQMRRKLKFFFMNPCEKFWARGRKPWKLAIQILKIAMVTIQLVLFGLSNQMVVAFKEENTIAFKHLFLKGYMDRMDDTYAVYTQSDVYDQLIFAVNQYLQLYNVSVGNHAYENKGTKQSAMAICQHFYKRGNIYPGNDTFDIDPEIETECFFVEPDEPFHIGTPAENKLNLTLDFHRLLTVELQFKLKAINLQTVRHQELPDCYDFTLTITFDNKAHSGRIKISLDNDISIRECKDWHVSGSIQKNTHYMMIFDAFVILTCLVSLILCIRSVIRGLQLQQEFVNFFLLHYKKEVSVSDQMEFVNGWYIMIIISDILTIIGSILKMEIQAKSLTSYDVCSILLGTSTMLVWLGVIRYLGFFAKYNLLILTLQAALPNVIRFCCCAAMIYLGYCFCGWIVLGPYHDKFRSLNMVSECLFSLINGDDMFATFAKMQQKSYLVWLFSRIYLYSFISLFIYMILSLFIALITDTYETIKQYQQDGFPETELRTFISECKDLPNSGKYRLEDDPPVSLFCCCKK
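system = HEK293 cells stably carrying human TRPML3-YFP | doses = one concentration, 3 µM nominal, 0.3% DMSO | timing = dye loading 1 h 37 °C then 30 min ambient, 125 s read | detection = Fluo-8 calcium dye fluorescence, ex 470-495, em 515-575 nm | benchmarks = high control carbachol 87 µM, low control DMSO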
TRPN1 counter – activates zebrafish TRPN1, counter-screen for TRPML3 agonists; activation, % at 3 µM; HEK293 zebrafish TRPN1-YFP, Fluo-8 calcium fluorescence; scaled: carbachol wells 100%, DMSO wells 0%; hit rate 10% among 310; shares compounds with TRPML3 agonist; AID 1525;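 active = mean activation over replicates above a set limit taken from the earlier TRPN1 channel primary screen, cut at about 19% in these data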;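 note: 100% = carbachol and 0% = 0.3% DMSO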
TRPML3 confirm – human TRPML3 agonism, confirmation; shares compounds with TRPML3 agonist; HEK293 TRPML3-YFP, Fluo-8 calcium fluorescence; 100% set by carbachol, 0% by DMSO; activation, % at 3 µM; hit rate 80% among 310; AID 1526;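 active = activation above a set limit derived from the earlier primary screen, cut at about 12% in these data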
GPR7 antag conf – human GPR7 antagonism, confirmation assay; shares compounds with GPR7 antagonist; GPR7-expressing cells, calcium fluorescence antagonist mode; inhibition, % at 4.4 µM; hit rate 52% among 2,400; AID 1952; in the data active = inhibition above about 24%;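 note: stimulated with the GPR7 agonist NPW; 0% = agonist plus vehicle and 100% = vehicle alone without agonist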
MCHR1 antag – counter-screen for GPR7 antagonists: antagonists of human MCHR1 | shares compounds with GPR7 antagonist | MCHR1-expressing cells, fluorescence antagonist assay | inhibition, % at 4.4 µM | hit rate 62% among 2,400 | AID 2148; in the data active = inhibition above about 22%;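 note: 0% = vehicle with agonist and 100% = vehicle without agonist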
* marks the source's active call; other numbers are inactive results; x = no result given; ! = a repeat was not active. Most compounds without a hit are left out; they make up all but 2% or so of the library.

SMILES | GPR7 antagonist | CRFBP-R2 agonist | zfTRPN1 agonist | CRFR2-BP antag | TRPML3 agonist | GPR7 antag conf | MCHR1 antag | others
COC(=O)CSc1nc(N)c(C#N)c(CC(C)C)c1C#N | 26.1* | -1.1 | 2.1 | -6.7 | 0.1 | 9.3 | 13.1
CN(Cc1cccc(Cl)c1)C(=O)C1CCC(=O)N(C2CC2)C1 (configuration not stated) | 22.5* | 0.0 | x | 80.6* | x | -8.6 | 11.9
CC(=O)c1cc2c(cc1NC(=O)C1CN(C(C)=O)c3ccccc3O1)OCO2 (configuration not stated) | x | -1.5 | x | 17.5 | x | x | x
C#CCN(C[C@H]1[C@H](OC(=O)NC2CCCC2)[C@H](OC(=O)NC2CCCC2)C[C@@H](C(=O)OC)[C@H]1C(=O)OC)S(=O)(=O)c1ccc(C)cc1 | x | -2.1 | x | 2.6 | x | x | x
CC1(c2ccc(OC(F)F)cc2)NC(=O)N(CC(=O)Nc2cccc(F)c2)C1=O (configuration not stated) | 93.7* | 136.2* | x | -82.1 | x | 93.0* | 92.3*
O=C(NC1CCCC1)c1ccc(Cl)c(S(=O)(=O)N2CCCCC2)c1 | -5.3 | -1.1 | x | 0.5 | x | x | x
COc1ccc2c(c1OC)C(=O)OC2 | -13.5 | -0.7 | -0.3 | 0.4 | 0.8 | x | x
O=c1c(Cl)c(Cl)cnn1Cc1nnc(-c2ccccc2Br)o1 | 87.6* | 156.8* | 7.0 | -220.4 | 18.4* | 89.4* | 105.0* | TRPN1 counter=15.5;TRPML3 confirm=36.9*
O=C(c1ccccn1)N(CC1CCCO1)C1(C(=O)NC2CCCCC2)CCCCC1 (configuration not stated) | 5.9 | 0.3 | 0.0 | 10.6 | -0.1 | x | x
O=C(CSc1nn(-c2ccccc2)c(=S)s1)Nn1cnnc1 | 4.4 | 0.4 | 0.8 | 10.0 | 0.9 | x | x
CN(C)CC(CCC(CN(C)C)C(O)(c1ccccc1)c1ccccc1)C(O)(c1ccccc1)c1ccccc1 (configuration not stated) | 53.1* | 7.9 | x | -5.2 | x | 61.5* | 67.6*
CN(C)CCCN(C(=O)C1=COCCO1)c1nc2ccc(Br)cc2s1 | 35.6* | 0.2 | x | -5.9 | x | 55.2* | 64.3*
Cc1ccccc1NS(=O)(=O)c1ccc(C(=O)NN2CCCCC2)cc1 | -3.8 | 1.9 | x | -9.7 | x | x | x
Cc1ccc(NC(=O)CN(C)C(=O)COC(=O)COc2cc(C)cc(C)c2)cc1 | x | -0.2 | x | -0.7 | x | x | x
COc1cc(COC(=O)c2cnc(C)cn2)c(OC)cc1Br | 7.7 | -0.3 | x | 3.0 | x | x | x
O=Cc1ccccc1OCCOc1ccccc1C=O | 23.9* | -0.4 | -0.8 | 0.3 | -0.3 | 12.0 | 24.8*
COc1ccc(N(C(=O)C2CCCCC2)S(=O)(=O)c2cccc3cccnc23)cc1 | 21.5* | -2.2 | -2.4 | -21.2 | -0.4 | 0.9 | 11.8
Cc1cc(C)nc(/N=C(\N)Nc2ccc(-c3ccccc3)cc2)n1 | 64.9* | 13.6 | 16.3 | -54.5 | 14.6* | 65.5* | 80.8* | TRPN1 counter=21.0*;TRPML3 confirm=10.7
Cc1ccccc1Cn1c(=N)n(CC(O)c2ccco2)c2ccccc21 (configuration not stated) | 14.1 | 10.3 | 0.2 | -29.3 | 1.0 | x | x
CCOC(=O)N1CCC(n2c(SCC(=O)NCCc3ccc(S(N)(=O)=O)cc3)nc3ccccc3c2=O)CC1 | 43.1* | 1.4 | 0.9 | -12.7 | 0.2 | 19.2 | 20.0
CCC1CCCCN1CC(=O)c1c(C)[nH]c2ccc(OC)cc12 (configuration not stated) | -19.4 | 0.8 | -0.3 | -14.3 | 1.2 | x | x
CC(=NO)c1ccc2c(c1)Cc1cc([N+](=O)[O-])ccc1-2 | x | -2.1 | x | 43.2 | x | x | x
O=C(C1Cc2ccccc2CN1S(=O)(=O)c1ccc(F)cc1)N1CCCCC1 (configuration not stated) | -9.6 | 31.3 | 1.3 | -20.6 | 63.8* | x | x | TRPN1 counter=4.2;TRPML3 confirm=126.6*
CCCSC(=O)N(CC)CC(=O)Nc1c(CC)cccc1CC | 26.2* | -0.6 | -1.3 | -38.3 | -0.6 | 26.4* | 22.1*
Cc1coc2cc3oc(=O)c(CCC(=O)NCCCN4CCOCC4)c(C)c3cc12 | 42.6* | 0.2 | x | 5.8 | x | -9.0 | -3.8
SMILES | GPR7 antagonist | CRFBP-R2 agonist | zfTRPN1 agonist | CRFR2-BP antag | TRPML3 agonist | GPR7 antag conf | MCHR1 antag | others
CCOc1ccccc1N1CCN(C(=O)c2ccc(-c3ccc(OC(C)=O)cc3)cc2)CC1 | 18.9 | 0.2 | x | -2.4 | x | x | x
COc1ccc(NS(=O)(=O)c2ccc(OC)c(N(C)S(=O)(=O)c3ccc(Cl)cc3)c2)cc1 | 27.0* | 1.5 | -0.3 | -23.2 | 68.9* | 28.9* | 52.4* | TRPN1 counter=-1.2;TRPML3 confirm=34.4*
CCNC(=S)Nc1cc(OCC)c(NC(=O)c2ccco2)cc1OCC | -6.2 | -4.8 | 1.6 | 3.5 | -0.7 | x | x
Cc1ccc(CNc2ccc(N3CCN(C)CC3=O)cc2)cc1 | x | -0.7 | x | 4.7 | x | x | x
O=C(C1Cc2ccccc2CN1S(=O)(=O)c1cccs1)N1CCCCC1 (configuration not stated) | 1.5 | -1.2 | -0.7 | -2.6 | 15.1* | x | x | TRPN1 counter=0.2;TRPML3 confirm=51.7*
CC(C)C[C@H]1CN=C(Nc2ccccc2)N1CCCC1CCCC1 | 45.6* | 14.4 | x | -29.4 | x | 48.9* | 35.6*
C=CCN(CC=C)S(=O)(=O)c1ccc(NC(=S)NC(=O)Cc2ccc(OC)cc2)cc1 | 34.3* | 6.6 | -0.1 | -48.1 | 1.4 | 50.2* | 64.8*
COc1ccc(C(=O)NCCS(=O)(=O)N2CCC3(CC2)OCCO3)cc1 | x | -1.9 | x | -7.1 | x | x | x
CCCCCCN1CC(=O)N2[C@@H](Cc3c([nH]c4ccccc34)C2(C)C)C1=O | -29.8 | 0.0 | x | -1.7 | x | x | x
O=C(N/N=C/c1c[nH]c2ccccc12)c1cc(Cl)ccc1O | 36.0* | 4.5 | x | -15.8 | x | 10.0 | 27.1*
CCc1ccc(NC(=O)C2CCCN2c2nn3c(=O)cc(C)nc3s2)cc1 (configuration not stated) | -4.1 | -4.0 | x | -6.6 | x | x | x
CCOC(=O)c1c(NC(=O)C2COc3ccccc3O2)sc2c1CC(C)(C)NC2(C)C (configuration not stated) | 23.5* | 1.4 | -0.4 | -60.5 | 0.3 | 31.8* | 37.8*
Cc1cc(S(=O)(=O)N2CCCOC2CNC(=O)C(=O)NCCc2ccco2)ccc1F (configuration not stated) | -7.1 | 0.1 | x | -0.6 | x | x | x
CCN(CC(=O)Nc1cccc(C#N)c1)CC(=O)Nc1cccc(OC)c1 | 27.3* | -1.3 | 0.9 | 10.4 | -0.9 | 29.6* | 16.7
CCC(NC(=O)c1cc(COc2ccc(F)cc2Cl)on1)c1ccncc1 (configuration not stated) | 30.5* | 19.6 | x | -23.3 | x | 22.2 | 46.8*

Source: PubChem BioAssay
